Test results published in ChEMBL document CHEMBL1926615, “1,2,3-Triazole tethered β-lactam-chalcone bifunctional hybrids: synthesis and anticancer evaluation” (Eur J Med Chem, 2012).

Tests used:
Type in all cases: functional
THP-1 = experiment: Growth inhibition of human THP1 cells at 20 uM after 48 hrs by SRB assay; conditions: THP-1, 48 h, read-out: GI
How it was run: (§1)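 Cells grown in RPMI-1640 (2 mM glutamine, pH 7.4, 10% fetal calf serum, penicillin/streptomycin) at 37 °C, 5% CO2, 90% RH. Seeded as suspension of 1 x 10^5 cells/ml, grown 24 h, then test solutions (from DMSO stocks diluted in medium with gentamycin) added for 48 h. Fixed with TCA at 4 °C 1 h, SRB stained, dye dissolved in Tris-HCl pH 10.4, OD 540 nm. Percent growth inhibition computed versus untreated growth after blank subtraction.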

Caco-2 = experiment: Growth inhibition of human Caco2 cells at 20 uM after 48 hrs by SRB assay; conditions: Caco-2, 48 h, read-out: GI; how it was run: as §1
PC-3 = experiment: Growth inhibition of human PC3 cells at 1 uM after 48 hrs by SRB assay; conditions: PC-3, 48 h, read-out: GI
How it was run: (§2)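 Sulforhodamine B readout at 540 nm after 48 h exposure of cells seeded at 1×10⁵ cells/ml and pre-grown 24 h in RPMI-1640 with 10% fetal calf serum (37 °C, 5% CO2). Compounds diluted in medium from DMSO stocks.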

A549 = experiment: Growth inhibition of human A549 cells at 1 uM after 48 hrs by SRB assay; conditions: A549, 48 h, read-out: GI; how it was run: as §2

SMILES: O=c1[nH]cc(F)c(=O)[nH]1 [FLUOROURACIL]
- inhibition of growth at 20 µM (THP-1): 70%
- inhibition of growth at 20 µM (Caco-2): 68%

SMILES: CO[C@@]12[C@H](COC(N)=O)C3=C(C(=O)C(C)=C(N)C3=O)N1C[C@@H]1N[C@@H]12 [MITOMYCIN]
- inhibition of growth at 1 µM (PC-3): 60%

SMILES: CC(=O)O[C@H]1C(=O)[C@@]2(C)[C@H]([C@H](OC(=O)c3ccccc3)[C@]3(O)C[C@H](OC(=O)[C@H](O)[C@@H](NC(=O)c4ccccc4)c4ccccc4)C(C)=C1C3(C)C)[C@]1(OC(C)=O)CO[C@@H]1C[C@@H]2O [PACLITAXEL]
- inhibition of growth at 1 µM (A549): 69%
